Experimental data from different studies.
Compare with care: the assays were run in different laboratories.
Organism: Staphylococcus aureus
Read-out: microbial growth

Compound	method	strain	time	notes	MIC
Cc1ccc2nc(-c3ccco3)[nH]c2c1	broth dilution	ATCC29213 MSSA			256 µg/mL
CN[C@H](CC(C)C)C(=O)N[C@H]1C(=O)N[C@@H](CC(N)=O)C(=O)N[C@H]2C(=O)N[C@H]3C(=O)N[C@H](C(=O)N[C@H](C(=O)O)c4cc(O)cc(O)c4-c4cc3ccc4O)[C@H](O)c3ccc(c(Cl)c3)Oc3cc2cc(c3O[C@@H]2O[C@H](CO)[C@@H](O)[C@H](O)[C@H]2O[C@H]2C[C@](C)(N)[C@H](O)[C@H](C)O2)Oc2ccc(cc2Cl)[C@H]1O	broth dilution	16162			0.5 µg/mL
C=CC1(C)CC(OC(=O)CSCCCCCN(C)C)C2(C)C(C)CCC3(CCC(=O)C32)C(C)C1O (stereo not shown)					0.5 µg/mL
Cc1cc(C#N)ccc1C(=O)Nc1ccc(C(=O)N[C@@H](CC(N)=O)C(=O)Nc2ccc(C(=O)Nc3ccc(C(=O)Nc4ccc(C(=O)O)cc4)c(O)c3OC(C)C)cc2)cc1		ATCC29213			64 µg/mL
CC1=NN(CNc2ccc(O)cc2)C(=O)C1=NNn1c(-c2ccccc2)nc2ccccc2c1=O	broth dilution		24 h		53.5 µM
CCCCCCCCCC(=O)Oc1c(C)c(O)c(C(=O)/C=C/c2ccccc2)c(OC)c1C	broth dilution	ATCC25923			> 5000 µg/mL
O=C(O)CN1C(=O)/C(=C/c2c3ccccc3c(-c3ccc(N(c4ccccc4)c4ccccc4)cc3)c3ccccc23)SC1=S	broth dilution	ATCC25923			> 1000 µg/mL
Brc1ccc(NCc2ccc(Oc3ccccn3)cc2)cc1					> 6.2 µg/mL
C/C=C(\C)c1cc(OC(=O)c2c(O)c(C)c(O)c(Cl)c2/C(C)=C/C)c(C)c(O)c1C(=O)O	broth dilution	MRSA			64 µg/mL
Cc1cc(Nc2cc(N3CCN(C)CC3)nc(/C=C/c3ccccc3)n2)n[nH]1		NCTC8325			> 30 µM
COc1ccc(C(=O)O)cc1NC(=O)/C=C/c1ccc(-c2ccccc2C)cc1					64 µg/mL
C[C@H]1c2cccc(O)c2C(=O)C2=C(O)[C@]3(O)C(=O)C(C(N)=O)=C(O)[C@@H](N(C)C)[C@@H]3[C@@H](O)[C@@H]21				clinical isolate	6.25 µg/mL
C[S+]([O-])c1ccc(-c2nc(-c3ccc(F)cc3)c(-c3ccncc3)[nH]2)cc1 (stereo not shown)		NCTC8325			> 30 µM
CC(C)Oc1c(NC(=O)c2ccc(NC(=O)[C@H](CC(N)=O)NC(=O)c3ccc(NC(=O)c4ccc(C#N)c(F)c4)cc3)cc2)ccc(C(=O)Nc2ccc(C(=O)O)cc2)c1O		ATCC29213			2 µg/mL
CC[C@@H]1C(=O)N(C)c2cnc(Nc3ccc(C(=O)NC4CCN(C)CC4)cc3OC)nc2N1C1CCCC1		NCTC8325			> 30 µM
Cc1ccc(C)n1-c1ccc(-c2n[nH]c(=S)[nH]2)cc1	broth dilution	ATCC11632	18 h		4 µg/mL
O=C1NC(=O)/C(=C/c2ccc3c(c2)OC(F)(F)O3)S1		NCTC8325			> 30 µM
Cc1ccc2nc(-c3ccc(Cl)cc3)n(Cc3ccccc3)c2c1	broth dilution	ATCC29213 MSSA			4 µg/mL
CCOc1cc2ncc(C#N)c(Nc3ccc(F)c(Cl)c3)c2cc1NC(=O)/C=C/CN(C)C		NCTC8325			> 30 µM
Cc1ccc2nc(-c3ccc(F)cc3)[nH]c2c1	broth dilution	ATCC29213 MSSA			64 µg/mL
CN(C)C/C=C/C(=O)Nc1cc2c(Nc3ccc(F)c(Cl)c3)ncnc2cc1O[C@H]1CCOC1		NCTC8325			> 30 µM
O=C(O)CN1C(=O)/C(=C/c2ccc(-c3ccc(N(c4ccccc4)c4ccccc4)cc3)cc2)NC1=S	broth dilution	ATCC25923			3.9 µg/mL
